hIAP act – human IAP activation; P09923; purified human IAP, CDP-Star luminescence, 30 min; hits give high values; 1 = vehicle-only enzyme, 0 = enzyme-free background; activation factor at 10 µM; actives 0.16% (n = 330,000);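 active = activation factor of the enzyme at least 2-fold when tested at 20 µM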
Target sequence (P09923 whole entry, looked up): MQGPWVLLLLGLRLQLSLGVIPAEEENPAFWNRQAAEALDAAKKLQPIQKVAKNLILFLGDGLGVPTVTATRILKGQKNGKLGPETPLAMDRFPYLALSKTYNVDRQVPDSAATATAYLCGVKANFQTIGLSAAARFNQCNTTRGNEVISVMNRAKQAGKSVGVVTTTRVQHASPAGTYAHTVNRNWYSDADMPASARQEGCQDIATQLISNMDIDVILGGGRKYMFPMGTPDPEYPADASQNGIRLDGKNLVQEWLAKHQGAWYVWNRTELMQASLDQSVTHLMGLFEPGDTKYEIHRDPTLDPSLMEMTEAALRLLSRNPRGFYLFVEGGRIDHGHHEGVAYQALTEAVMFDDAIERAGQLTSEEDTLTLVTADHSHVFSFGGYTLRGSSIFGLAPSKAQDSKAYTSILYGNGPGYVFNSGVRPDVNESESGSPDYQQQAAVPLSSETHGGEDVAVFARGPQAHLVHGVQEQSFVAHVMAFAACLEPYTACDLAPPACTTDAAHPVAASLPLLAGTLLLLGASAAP
bIAP act – increases bovine intestinal alkaline phosphatase activity. purified bovine IAP, CDP-star luminescence, 30 min; hits give high values; fold of DMSO-control signal, blank-subtracted. AID 1016. activation factor at 20 µM. actives 0.17% (n = 200,000);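 active = activation factor of 2 or more at 20 µM, a signal rise over negative controls twice the positive control's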
mIAP act – increases mouse intestinal alkaline phosphatase activity. AID 2805. muIAP, CDP-Star luminescence, 30 min; hits give high values; 1 = vehicle-only enzyme signal, 0 = enzyme-free wells. activation factor at 10 µM. actives 0.24% (n = 330,000);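 active = activation factor of at least 2 at 20 µM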
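Assay system: mouse IAP enzyme; Reagent: CDP-Star chemiluminescent phosphatase substrate; Compound: DMSO-dissolved test compounds; Incubation: 30 min, room temperature; Technique: luminescence from enzymatic CDP-Star hydrolysis; Controls: DMSO-only wells and no-enzyme negative control.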
hIAP inh – blocks human intestinal alkaline phosphatase | P09923 | purified IAP, CDP-Star luminescence, 30 min | inhibition, % at 10 µM | actives 0.12% (n = 330,000) | AID 2544;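 active = inhibition reaching a set limit with compound at 10 µM in the primary screen, cut at about 35% in these data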;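 note: plate controls were DMSO wells with enzyme for no effect and no-enzyme buffer wells for full effect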
bIAP inh – blocks bovine intestinal alkaline phosphatase activity. inhibition, % at 20 µM. AID 1019. 190,000 tested, under 10 active. purified bovine IAP, CDP-star luminescence, 30 min;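 active = over 50% inhibition of intestinal alkaline phosphatase at 20 µM in the single-dose screen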
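System: purified bovine intestinal alkaline phosphatase (IAP) enzyme; Input: IAP diluted 1/65,000,000 in the well; Measured by: CDP-star luminescence signal; Compound dosing: 20 µM single dose; Incubation: 30 min reaction at room temperature.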
mIAP block – blocks mouse intestinal alkaline phosphatase; actives 0.2% (n = 330,000); purified mouse IAP, CDP-Star luminescence, 30 min; inhibition, % at 10 µM;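 active = inhibition of at least 40% at 10 µM in the primary screen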;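 note: plate controls were DMSO with enzyme for no effect and no enzyme wells for full effect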
mIAP inh conf – mouse IAP inhibition confirmation; shares compounds with mIAP block; AID 434971; inhibition, % at 10 µM; actives 4.7% (n = 11,000); purified mouse IAP, CDP-Star luminescence, 30 min;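 active = inhibition of at least 40% at 10 µM in either of the two replicates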;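 note: plate controls were DMSO wells with enzyme for no effect and buffer wells lacking enzyme for full effect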
* marks the source's active call; other numbers are inactive results. Only some compounds are listed: those with a hit (about 0.77% of all), similar ones and a draw of the others.

How did C[C@H](CO)N1C[C@H](C)[C@@H](CN(C)S(=O)(=O)c2ccccc2)Oc2ccc(NC(=O)Cc3ccccc3)cc2C1=O do in these assays?
hIAP act: 0.98; mIAP act: 1.3; hIAP inh: 2; mIAP block: -26

How did Oc1cccc(C=NCc2ccccc2)c1O do in these assays?
hIAP act: 1.1; bIAP act: 0.8; mIAP act: 0.42; hIAP inh: -6; bIAP inh: 16; mIAP block: 58*; mIAP inh conf: 63*

What do the screens show for `O=C(NN1C(=O)/C(=C/C=C/c2ccccc2)SC1=S)c1ccncc1`?
hIAP act: 0.97; bIAP act: 1.1; mIAP act: 0.8; hIAP inh: 3; bIAP inh: -7; mIAP block: 20

What do the screens show for `CN(CC(=O)Nc1ccc(SC(F)F)cc1)C1CCCCC1`?
hIAP act: 1; bIAP act: 0.8; mIAP act: 1.2; hIAP inh: -3; bIAP inh: 17; mIAP block: -20

Results for CSCC[C@H](NC(=O)C1CCN(S(=O)(=O)c2ccc(C)cc2C)CC1)c1nc2ccccc2[nH]1 ?
hIAP act: 1; mIAP act: 2.6*; hIAP inh: 0; mIAP block: -155; mIAP inh conf: -102

Results for COc1ccc(O)c(N)c1 ?
hIAP act: 0.73; bIAP act: 1.1; mIAP act: 0.59; hIAP inh: 26; bIAP inh: -11; mIAP block: 41*; mIAP inh conf: 48*

What do the screens show for `Cc1csc(=O)n1CC(=O)OCC(=O)Nc1ccccc1C(C)C`?
hIAP act: 0.95; mIAP act: 0.85; hIAP inh: 5; mIAP block: 15

What do the screens show for `N#Cc1c(SCC(=O)Nc2nncs2)sc2c(O)cc(=O)[nH]c12`?
hIAP act: 1; mIAP act: 0.43; hIAP inh: -4; mIAP block: 57*; mIAP inh conf: 70*

What do the screens show for `CCCCOc1ccc(NC2=NC3(CCCCC3)N=C(N)N2)cc1`?
hIAP act: 0.98; bIAP act: 4.6*; mIAP act: 4.8*; hIAP inh: 2; bIAP inh: -365; mIAP block: -376; mIAP inh conf: -453

Results for O=C1CC(c2ccco2)CC(O)=C1C=Nc1cc(Cl)ccc1Cl (centres undefined) ?
hIAP act: 0.98; bIAP act: 1; mIAP act: 0.6; hIAP inh: 2; bIAP inh: -2; mIAP block: 40

How did O=C1/C(=C/C=C/c2ccco2)SC(=S)N1c1ccc(O)cc1 do in these assays?
hIAP act: 1.1; mIAP act: 0.2; hIAP inh: -6; mIAP block: 80*; mIAP inh conf: 77*

What do the screens show for `Cc1cc(C)cc(NC(=O)Nc2ccc(-n3ccc(C(F)(F)F)n3)cc2)c1`?
hIAP act: 1.2; mIAP act: 3.9*; hIAP inh: -16; mIAP block: -288; mIAP inh conf: -136

How did CC(N=Cc1cccc(O)c1O)c1ccccc1 (centres undefined) do in these assays?
hIAP act: 0.8; bIAP act: 0.8; mIAP act: 0.4; hIAP inh: 20; bIAP inh: 17; mIAP block: 60*; mIAP inh conf: 67*

What do the screens show for `C[C@H]1CN([C@@H](C)CO)C(=O)c2cc(NC(=O)Nc3cccc4ccccc34)ccc2O[C@@H]1CN(C)Cc1ccc(-c2ccccc2)cc1`?
hIAP act: 1; mIAP act: 3.9*; hIAP inh: -4; mIAP block: -288; mIAP inh conf: -114

Results for CC(=O)Nc1ccc(NC(=O)C(C)OC(=O)C2CCN(S(=O)(=O)c3ccc4c(c3)OCCO4)CC2)cc1 (centres undefined) ?
hIAP act: 0.95; mIAP act: 0.94; hIAP inh: 5; mIAP block: 6

How did COc1cc(/C=C/C(=O)/C=C(O)/C=C/c2ccc(O)c(OC)c2)ccc1O do in these assays?
mIAP act: 0.39; mIAP block: 61*; mIAP inh conf: 53*

Results for CCCCN1C(=O)/C(=C/C=C2\Oc3ccccc3N2CC)SC1=S ?
bIAP act: 0.7; bIAP inh: 31

How did COc1cc(/C=N/N=C2/C(=O)Nc3ccccc32)ccc1O do in these assays?
hIAP act: 0.79; bIAP act: 0.9; mIAP act: 0.88; hIAP inh: 22; bIAP inh: 11; mIAP block: 12

Results for CC(C)C(OC(=O)C1=Cc2ccccc2OC1)C(=O)NC1CCCC1 (centres undefined) ?
hIAP act: 0.88; bIAP act: 0.9; mIAP act: 1.1; hIAP inh: 12; bIAP inh: 8; mIAP block: -6

Results for Cc1csc(NC(=O)c2ccc(Cl)nc2)n1 ?
hIAP act: 0.96; mIAP act: 0.97; hIAP inh: 4; mIAP block: 3

How did COc1ccc(OC)c(S(=O)(=O)N2CCC(C(=O)NC3CCCCC3)CC2)c1 do in these assays?
hIAP act: 1.1; mIAP act: 1.1; hIAP inh: -6; mIAP block: -6

Results for CSc1ccc(CN(C)C(=O)c2cccc(S(=O)(=O)N3CCN(Cc4ccccc4)CC3)c2)cc1 ?
hIAP act: 0.83; mIAP act: 0.97; hIAP inh: 17; mIAP block: 3

How did COc1cc(/C=N/N2C(=O)CSC2=S)ccc1O do in these assays?
hIAP act: 1; bIAP act: 0.7; mIAP act: 0.47; hIAP inh: -3; bIAP inh: 26; mIAP block: 52*; mIAP inh conf: 65*

What do the screens show for `CC(=O)Oc1cc2cccc(OC(C)=O)c(=O)c2c(OC(C)=O)c1OC(C)=O`?
hIAP act: 0.91; bIAP act: 1; mIAP act: 0.55; hIAP inh: 9; bIAP inh: -4; mIAP block: 45*; mIAP inh conf: 49*

How did Cn1cnnc1SCC(=O)Nc1sc2c(c1C(N)=O)CCC2 do in these assays?
hIAP act: 0.86; bIAP act: 1; mIAP act: 0.43; hIAP inh: 14; bIAP inh: 1; mIAP block: 57*; mIAP inh conf: 54*

How did Cn1c([N+](=O)[O-])cnc1N1CCN(c2nncs2)C1=O do in these assays?
hIAP act: 1; mIAP act: 1.1; hIAP inh: -2; mIAP block: -10

Results for CN(C)c1ccc(S(=O)(=O)NCC(=O)NCc2ccccc2)cc1[N+](=O)[O-] ?
hIAP act: 0.89; mIAP act: 0.97; hIAP inh: 11; mIAP block: 3

What do the screens show for `CCOc1ccc(S(=O)(=O)Nc2ccc(O)c(Sc3ncn[nH]3)c2)cc1`?
hIAP act: 1.1; bIAP act: 1; mIAP act: 0.56; hIAP inh: -6; bIAP inh: -3; mIAP block: 44*; mIAP inh conf: 62*

Screens (PubChem BioAssay)
